{"source": "ChEMBL document CHEMBL1132193", "about": "“Fluorescent pseudo-peptide linear vasopressin antagonists: design, synthesis, and applications” (J Med Chem, 1999)", "key": {"[1]": {"target": "Vasopressin V1a receptor (Homo sapiens, UniProt P37288)", "sequence (P37288 whole entry)": "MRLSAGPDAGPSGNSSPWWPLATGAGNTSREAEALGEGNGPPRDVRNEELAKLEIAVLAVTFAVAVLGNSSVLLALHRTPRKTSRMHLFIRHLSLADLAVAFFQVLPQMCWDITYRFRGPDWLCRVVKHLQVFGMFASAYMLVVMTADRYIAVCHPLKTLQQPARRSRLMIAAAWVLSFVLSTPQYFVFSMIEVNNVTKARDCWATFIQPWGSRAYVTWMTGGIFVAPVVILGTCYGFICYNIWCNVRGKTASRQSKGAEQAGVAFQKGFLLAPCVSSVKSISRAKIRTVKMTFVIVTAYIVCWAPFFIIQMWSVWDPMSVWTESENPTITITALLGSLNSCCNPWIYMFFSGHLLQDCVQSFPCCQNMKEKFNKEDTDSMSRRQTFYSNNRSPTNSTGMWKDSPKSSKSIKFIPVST", "assay": "Displacement of [125I]- HO-LVA from human Vasopressin V1a receptor in membranes of CHO cells", "format": "cell membranes", "how_it_was_run": "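CHO membranes expressing human V1a receptor (0.5–1 μg protein/assay), 50–70 pM [125I]HO-LVA. Incubated 1 h at 30 °C, equilibrium by 30 min. Competitor 1 pM to 10 μM; 1 μM unlabeled ligand defined nonspecific binding. Ki = IC50/(1+[*L]/Kd), nonlinear least-squares; at least three assays in triplicate.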"}, "[2]": {"target": "T1, Oxytocin receptor (Homo sapiens, UniProt P30559)", "T1 sequence (P30559 whole entry)": "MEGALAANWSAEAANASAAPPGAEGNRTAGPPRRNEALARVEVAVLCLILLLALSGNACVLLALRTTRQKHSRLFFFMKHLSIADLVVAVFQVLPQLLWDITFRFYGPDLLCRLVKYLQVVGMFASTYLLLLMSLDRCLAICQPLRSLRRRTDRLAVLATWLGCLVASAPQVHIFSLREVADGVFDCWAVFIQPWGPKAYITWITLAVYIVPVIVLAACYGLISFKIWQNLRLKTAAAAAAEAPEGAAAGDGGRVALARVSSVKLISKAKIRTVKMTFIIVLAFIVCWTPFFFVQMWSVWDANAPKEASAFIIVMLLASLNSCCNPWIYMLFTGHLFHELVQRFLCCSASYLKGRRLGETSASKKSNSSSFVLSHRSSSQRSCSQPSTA", "assay": "The inhibition constant (Ki(nM)) by displacement of [125I]- HO-LVA radiolabeled ligand using membranes of CHO cells of human Oxytocin receptor", "format": "cell membranes"}, "[3]": {"target": "T2, Vasopressin V1b receptor (Homo sapiens, UniProt P47901)", "T2 sequence (P47901 whole entry)": "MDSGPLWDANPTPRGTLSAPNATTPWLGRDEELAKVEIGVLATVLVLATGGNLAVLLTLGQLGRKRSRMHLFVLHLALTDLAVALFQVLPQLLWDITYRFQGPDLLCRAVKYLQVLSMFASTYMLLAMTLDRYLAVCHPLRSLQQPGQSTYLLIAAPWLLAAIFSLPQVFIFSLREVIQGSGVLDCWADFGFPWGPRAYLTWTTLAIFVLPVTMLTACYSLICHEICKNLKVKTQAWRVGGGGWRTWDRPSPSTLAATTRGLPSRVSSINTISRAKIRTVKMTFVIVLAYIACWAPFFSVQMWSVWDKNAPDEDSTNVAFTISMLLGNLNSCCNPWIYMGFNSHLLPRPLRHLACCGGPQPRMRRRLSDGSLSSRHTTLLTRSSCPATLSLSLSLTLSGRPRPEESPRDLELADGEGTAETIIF", "assay": "The inhibition constant (Ki(nM)) by displacement of [125I]- HO-LVA radiolabeled ligand using membranes of CHO cells of human Vasopressin V1b receptor", "format": "cell membranes", "how_it_was_run": "(§1)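 Human V1b receptor in CHO cell membranes; competition against 1 nM [125I]HO-LVA. Membranes at 0.5–1 μg protein/assay, 1 h at 30 °C. Competitor spanned 1 pM to 10 μM; nonspecific binding with 1 μM unlabeled ligand. Ki = IC50/(1+[*L]/Kd) by nonlinear least-squares fit, ≥3 assays in triplicate.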"}, "[4]": {"target": "T3, Vasopressin V2 receptor (Homo sapiens, UniProt P30518)", "T3 sequence (P30518 whole entry)": "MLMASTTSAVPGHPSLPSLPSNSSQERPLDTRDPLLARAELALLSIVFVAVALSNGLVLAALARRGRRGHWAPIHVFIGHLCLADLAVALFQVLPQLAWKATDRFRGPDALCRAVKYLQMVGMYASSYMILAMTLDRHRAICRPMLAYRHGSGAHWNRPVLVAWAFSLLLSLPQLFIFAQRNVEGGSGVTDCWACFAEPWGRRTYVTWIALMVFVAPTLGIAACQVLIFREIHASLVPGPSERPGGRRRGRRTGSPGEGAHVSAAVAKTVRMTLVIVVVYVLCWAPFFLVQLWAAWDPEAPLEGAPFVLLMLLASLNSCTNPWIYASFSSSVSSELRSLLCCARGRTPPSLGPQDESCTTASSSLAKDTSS", "assay": "The inhibition constant (Ki(nM)) by displacement of [125I]- HO-LVA radiolabeled ligand using membranes of CHO cells of human Vasopressin V2 receptor", "format": "cell membranes"}, "[5]": {"target": "T2, Vasopressin V1b receptor", "assay": "Compound was tested for its ability to displace [125I]- HO-LVA ligand from human Vasopressin V1b receptor in the membranes of CHO cells", "format": "cell membranes", "how_it_was_run": "as §1"}, "[6]": {"target": "T3, Vasopressin V2 receptor", "assay": "Compound was tested for its ability to of [125I]- HO-LVA radiolabeled ligand using membranes of CHO cells of human Vasopressin V2 receptor", "format": "cell-based"}}, "note": "Where a SMILES comes first, the peptide text is derived from it. [ ]: non-standard residue; d: D form. The star is where a group is joined. X1 = O=C(Cc1ccc(O)cc1)*", "data": [{"smiles": "COc1ccc(C[C@@H](NC(=O)CCc2ccc(O)cc2)C(=O)N[C@@H](Cc2ccccc2)C(=O)N[C@@H](CCC(N)=O)C(=O)N[C@@H](CC(N)=O)C(=O)N[C@@H](CCCCNC(=O)c2ccc3c(c2)C2(OC3=O)c3ccc(N(C)C)cc3Oc3cc(N(C)C)ccc32)C(=O)N2CCC[C@H]2C(=O)N[C@@H](CCCNC(=N)N)C(N)=O)cc1", "values": [{"measurement": "Ki", "setting": "[1]", "value": 3.3, "unit": "nM"}]}, {"smiles": "COc1ccc(C[C@@H](NC(=O)CCc2ccc(O)cc2)C(=O)N[C@@H](Cc2ccccc2)C(=O)N[C@@H](CCC(N)=O)C(=O)N[C@@H](CC(N)=O)C(=O)N[C@@H](CCCNC(=N)N)C(=O)N2CCC[C@H]2C(=O)N[C@@H](CCCCNC(=O)c2ccc3c(c2)C(=O)OC32c3ccc(N(C)C)cc3Oc3cc(N(C)C)ccc32)C(N)=O)cc1", "values": [{"measurement": "Ki", "setting": "[2]", "value": 1.2, "unit": "nM"}, {"measurement": "Ki", "setting": "[3]", "value": 27, "unit": "nM"}, {"measurement": "Ki", "setting": "[4]", "value": 7500, "unit": "nM"}, {"measurement": "Ki", "setting": "[1]", "value": 0.07, "unit": "nM"}]}, {"smiles": "COc1ccc(C[C@@H](NC(=O)CCc2ccc(O)cc2)C(=O)N[C@@H](Cc2ccccc2)C(=O)N[C@@H](CCC(N)=O)C(=O)N[C@@H](CC(N)=O)C(=O)N[C@@H](CCCNC(=N)N)C(=O)N2CCC[C@H]2C(=O)N[C@@H](CCCCNC(=O)c2ccc3c(c2)C(=O)OC32c3ccc(O)cc3Oc3cc(O)ccc32)C(N)=O)cc1", "values": [{"measurement": "Ki", "setting": "[2]", "value": 1.6, "unit": "nM"}, {"measurement": "Ki", "setting": "[3]", "value": 142, "unit": "nM"}, {"measurement": "Ki", "setting": "[4]", "value": 9200, "unit": "nM"}, {"measurement": "Ki", "setting": "[1]", "value": 0.17, "unit": "nM"}]}, {"smiles": "COc1ccc(C[C@@H](NC(=O)CCc2ccc(O)cc2)C(=O)N[C@@H](Cc2ccccc2)C(=O)N[C@@H](CCC(N)=O)C(=O)N[C@@H](CC(N)=O)C(=O)N[C@@H](CCCCNC(=O)c2ccc3c(c2)C(=O)OC32c3ccc(N(C)C)cc3Oc3cc(N(C)C)ccc32)C(=O)N2CCC[C@H]2C(=O)N[C@@H](CCCNC(=N)N)C(N)=O)cc1", "values": [{"measurement": "Ki", "setting": "[1]", "value": 1.3, "unit": "nM"}]}, {"smiles": "COc1ccc(C[C@@H](NC(=O)CCc2ccc(O)cc2)C(=O)N[C@@H](Cc2ccccc2)C(=O)N[C@@H](CCC(N)=O)C(=O)N[C@@H](CC(N)=O)C(=O)N[C@@H](CCCCNC(=O)c2ccc3c(c2)C(=O)OC32c3ccc(O)cc3Oc3cc(O)ccc32)C(=O)N2CCC[C@H]2C(=O)N[C@@H](CCCNC(=N)N)C(N)=O)cc1", "values": [{"measurement": "Ki", "setting": "[1]", "value": 5.6, "unit": "nM"}]}, {"smiles": "COc1ccc(C[C@@H](NC(=O)Cc2ccccc2)C(=O)N[C@@H](Cc2ccccc2)C(=O)N[C@@H](CCC(N)=O)C(=O)N[C@@H](CC(N)=O)C(=O)N[C@@H](CCCN=C(N)N)C(=O)N2CCC[C@H]2C(=O)N[C@@H](CCCN=C(N)N)C(N)=O)cc1", "values": [{"measurement": "Ki", "setting": "[2]; cho", "value": 1.1, "unit": "nM"}, {"measurement": "Ki", "setting": "[3]; cho", "value": 9.4, "unit": "nM"}, {"measurement": "Ki", "setting": "[4]; cho", "value": 282, "unit": "nM"}, {"measurement": "Ki", "setting": "[1]; cho", "value": 0.8, "unit": "nM"}]}, {"smiles": "COc1ccc(C[C@@H](NC(=O)CCc2ccc(O)cc2)C(=O)N[C@@H](Cc2ccccc2)C(=O)N[C@@H](CCC(N)=O)C(=O)N[C@@H](CC(N)=O)C(=O)N[C@@H](CCCNC(=N)N)C(=O)N2CCC[C@H]2C(=O)N[C@@H](CCCCNC(=O)c2ccc3c(c2)C2(OC3=O)c3ccc(O)cc3Oc3cc(O)ccc32)C(N)=O)cc1", "values": [{"measurement": "Ki", "setting": "[1]", "value": 0.23, "unit": "nM"}]}, {"smiles": "COc1ccc(C[C@@H](NC(=O)CCc2ccc(O)cc2)C(=O)N[C@@H](Cc2ccccc2)C(=O)N[C@@H](CCC(N)=O)C(=O)N[C@@H](CC(N)=O)C(=O)N[C@@H](CCCNC(=N)N)C(=O)N2CCC[C@H]2C(=O)N[C@@H](CCCCNC(=O)c2ccc3c(c2)C2(OC3=O)c3ccc(N(C)C)cc3Oc3cc(N(C)C)ccc32)C(N)=O)cc1", "values": [{"measurement": "Ki", "setting": "[1]", "value": 0.17, "unit": "nM"}]}, {"smiles": "COc1ccc(C[C@@H](NC(=O)Cc2ccc(O)cc2)C(=O)N[C@@H](Cc2ccccc2)C(=O)N[C@@H](CCC(N)=O)C(=O)N[C@@H](CC(N)=O)C(=O)N[C@@H](CCCN=C(N)N)C(=O)N2CCC[C@H]2C(=O)N[C@@H](CCCN=C(N)N)C(N)=O)cc1", "note": "(X1-[dY](Me)FQNRPR-NH2)", "values": [{"measurement": "Ki", "setting": "[2]", "value": 2.7, "unit": "nM"}, {"measurement": "Ki", "setting": "[1]", "value": 0.08, "unit": "nM"}, {"measurement": "Ki", "setting": "[5]", "value": 5.9, "unit": "nM"}, {"measurement": "Ki", "setting": "[6]", "value": 137, "unit": "nM"}]}, {"smiles": "CCN(CC)c1ccc2c(-c3ccccc3C(=O)N[C@H](Cc3ccc(OC)cc3)C(=O)N[C@@H](Cc3ccccc3)C(=O)N[C@@H](CCC(N)=O)C(=O)N[C@@H](CC(N)=O)C(=O)N[C@@H](CCCNC(=N)N)C(=O)N3CCC[C@H]3C(=O)N[C@@H](CCCNC(=N)N)C(=O)N[C@@H](Cc3ccc(O)cc3)C(N)=O)c3ccc(=[N+](CC)CC)cc-3oc2c1", "values": [{"measurement": "Ki", "setting": "[1]; cho", "value": "> 500", "unit": "nM"}]}]}
